Experimental data as given in PMC3944097 (ACS chemical biology, 2013).

What was measured:
different MMPs = assay: Specificity and selectivity of probes to MMP enzymes; assay type: biochemical; details: fluorescence activation by MMP enzymes (Figure 2a)
MMP-13 = MMP-13 (Homo sapiens, UniProt P45452); assay: LC/MS analysis of probe fragmentation on incubation with MMP-13; assay type: biochemical; details: for metabolites found after incubation with MMP-13: 2 h incubation with MMP-13, LC/MS
Outline: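 Test compound (1 μM) incubated with MMP-13 catalytic domain (40 nM) at 37 °C in 50 mM Tris, 10 mM CaCl2, 150 mM NaCl, 0.05% Brij35, pH 7.8. Aliquots were taken every 10 min to 60 min, then every 20 min to 120 min. Each was quenched with an equal volume of acetonitrile containing 10% HCOOH. Fragments were identified by UPLC–Q-Tof LC–MS.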

[1] = LC/MS identification of parent probe, Met1 and Met2 in tumor, plasma and liver; assay type: in vivo, mice; details: 60 min after probe injection; for species detected in liver: liver homogenate; for species detected in liver / parent probe in plasma: LC/MS; for species detected in SCC-7 tumor: tumor homogenate, high sensitivity LC/MS
Outline: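 Female athymic nude mice bore subcutaneous SCC-7 tumours (~300 mm3) and received probe intravenously via the tail vein. At 60 min, plasma, tumour and liver were collected. Tissues were weighed, stored in liquid nitrogen and homogenised in H2O/acetonitrile 50/50 containing 10% HCOOH. After pellet removal, extracts were lyophilised and redissolved in the same solvent. High-sensitivity LC–MS then screened for parent probe, Met1 and Met2.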

[2] = assay type: in vivo, mice; details: for half-life: mouse, iv
Outline: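 Female athymic nude mice bore SCC-7 tumours, grown from 1 × 10^6 cells injected subcutaneously into the right front flank and used at ~300 mm3. Probe was given intravenously via the tail vein. Blood was sampled at 1, 5, 15, 30, 45 and 60 min. Intact probe and the Met1/Met2 fragments were measured by HPLC–QTRAP LC–MS using a single MRM transition, with triplicate injections.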

[3] = system: catalytic domain of MMP-13; assay: reaction buffer; details: 37 °C, up to 120 min

Compound	enzyme specificity and selectivity over different MMPs (different MMPs)	metabolites found after incubation with MMP-13 (MMP-13)	species detected in liver [1]	parent probe in plasma [1]	species detected in SCC-7 tumor [1]	Met1/Met2 ratio in blood ([2]; mice, i.v., blood samples at 1, 5, 15, 30, 45 and 60 min p.i., LC/MS)	half-life ([2]; blood)	cleaved bond [3]	intact probe in blood samples at 45 min after injection ([2]; mice, i.v., blood, LC/MS)	further cleavage of metabolite by MMP-13 (MMP-13; incubation with MMP-13, LC/MS, late time points)
CCN(CC)c1ccc2nc3ccc(N=Nc4ccc(N(C)CCCC(=O)NCCCC[C@@H](NC(=O)CNC(=O)[C@H](CCCNC(=N)N)NC(=O)[C@@H](NC(=O)CNC(=O)[C@H](CC(C)C)NC(=O)[C@@H]5CCCN5C(=O)CNC(=O)CCCCC[N+]5=C(C=CC=CC=C6N(CC)c7ccc8c(S(=O)(=O)[O-])cc(S(=O)(=O)O)cc8c7C6(C)C)C(C)(C)c6c5ccc5c(S(=O)(=O)[O-])cc(S(=O)(=O)O)cc65)C(C)C)C(=O)NCC(=O)NCC(=O)NCCOCCOCCOCCOCCOCCOCCOCCOCCOCCOCCOCCO)cc4)cc3[n+](-c3ccccc3)c2c1 [D-MMP-P12]	very similar enzyme specificity and selectivity with L-MMP-P12	only the MMP specific metabolite Met1 but not Met2 was found	only Met2 fragment could be detected	still detectable after 1 h	parent D-MMP-P12 probe, Met1 and Met2 were all detectable	much higher than that of L-MMP-P12 at all the time points examined	29.8 ± 0.45 min	–	–	–
GPLGVRGKGG	–	–	–	–	–	–	–	Gly4-Val5, major	–	–
CCN(CC)c1ccc2nc3ccc(N=Nc4ccc(N(C)CCCC(=O)NCCCC[C@H](NC(=O)CNC(=O)[C@H](CCCNC(=N)N)NC(=O)[C@@H](NC(=O)CNC(=O)[C@H](CC(C)C)NC(=O)[C@@H]5CCCN5C(=O)CNC(=O)CCCCC[N+]5=C(C=CC=CC=C6N(CC)c7ccc8c(S(=O)(=O)[O-])cc(S(=O)(=O)O)cc8c7C6(C)C)C(C)(C)c6c5ccc5c(S(=O)(=O)[O-])cc(S(=O)(=O)O)cc65)C(C)C)C(=O)NCC(=O)NCC(=O)NCCOCCOCCOCCOCCOCCOCCOCCOCCOCCOCCOCCO)cc4)cc3[n+](-c3ccccc3)c2c1 [L-MMP-P12]	–	two major fragments	only Met2 fragment could be detected	very little L-MMP-P12 was found	only Met2 was detected while no parent probe or Met1 was found	–	7.81 ± 0.25 min	–	almost no intact L-MMP-P12 can be detected	–
Cy5.5-GPLGVR [Met2]	–	–	–	–	–	–	–	–	–	can be further cut by MMP-13 to form Met1
